Experimental data as given in ChEMBL document CHEMBL5712080, “PRMT5 promotes cell proliferation by inhibiting BTG2 expression via the ERK signaling pathway in hepatocellular carcinoma” (Cancer Med, 2018).
The source made the active and inactive calls.

Columns and labels:
[1] = target: Protein arginine N-methyltransferase 5 (Homo sapiens) (UniProt O14744); assay: Inhibition of PRMT5 in human Huh-7 cells assessed as H4R3me2s protein level at 500 nM for 4 days by Western blot analysis; format: cell-based; details: time 4.0 day
[2] = target: Protein arginine N-methyltransferase 5 (Homo sapiens) (UniProt O14744); assay: Inhibition of PRMT5 in human SK-HEP1 cells assessed as H4R3me2s protein level at 500 nM for 4 days by Western blot analysis; format: cell-based; details: time 4.0 day
[3] = target: Protein arginine N-methyltransferase 5 (Homo sapiens) (UniProt O14744); assay: Inhibition of PRMT5 in human Huh-7 cells assessed as upregulation of BTG2 protein level at 500 nM for 4 days by Western blot analysis; format: cell-based; details: time 4.0 day
[4] = target: Protein arginine N-methyltransferase 5 (Homo sapiens) (UniProt O14744); assay: Inhibition of PRMT5 in human SK-HEP1 cells assessed as upregulation of BTG2 protein level at 500 nM for 4 days by Western blot analysis; format: cell-based; details: time 4.0 day
[5] = target: Protein arginine N-methyltransferase 5 (Homo sapiens) (UniProt O14744); assay: Inhibition of PRMT5 in human Huh-7 cells assessed as upregulation of ERK phosphorylation level at 500 nM for 4 days by Western blot analysis; format: cell-based; details: time 4.0 day
[6] = target: Protein arginine N-methyltransferase 5 (Homo sapiens) (UniProt O14744); assay: Inhibition of PRMT5 in human SK-HEP1 cells assessed as upregulation of ERK phosphorylation level at 500 nM for 4 days by Western blot analysis; format: cell-based; details: time 4.0 day
[7] = test system: Huh-7; assay: Reversal of H4R3me2s level in human Huh-7 cells at 500 nM for 4 days in presence of PD184352 by Western blotting analysis; format: functional, cell-based; details: time 4.0 day
[8] = test system: SK-HEP1; assay: Reversal of H4R3me2s level in human SK-HEP1 cells at 500 nM for 4 days in presence of PD184352 by Western blotting analysis; format: functional, cell-based; details: time 4.0 day
[9] = test system: Huh-7; assay: Reversal of ERK phosphorylation level in human Huh-7 cells at 500 nM for 4 days in presence of PD184352 by Western blotting analysis; format: functional, cell-based; details: time 4.0 day
[10] = test system: SK-HEP1; assay: Reversal of ERK phosphorylation level in human SK-HEP1 cells at 500 nM for 4 days in presence of PD184352 by Western blotting analysis; format: functional, cell-based; details: time 4.0 day
[11] = test system: Huh-7; assay: Reversal of BTG2 protein level in human Huh-7 cells at 500 nM for 4 days in presence of PD184352 by Western blotting analysis; format: functional, cell-based; details: time 4.0 day
[12] = test system: SK-HEP1; assay: Reversal of BTG2 protein level in human SK-HEP1 cells at 500 nM for 4 days in presence of PD184352 by Western blotting analysis; format: functional, cell-based; details: time 4.0 day
[13] = test system: Huh-7; assay: Upregulation of BTG2 protein in PRMT5 knockdown human Huh-7 cells at 20 microM for 24 hrs by Western blot analysis; format: functional, cell-based
Summary of the method: (§1)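 Huh7 or SK-Hep1 cells stably carrying lentiviral shRNA against PRMT5, selected 2 weeks in puromycin (final 1 μg/mL), grown in DMEM/10% FBS at 37°C, 5% CO2. Cells pretreated 24 h with 20 μM PD184352 (ERK phosphorylation inhibitor). RIPA lysates run on 8–12% SDS-PAGE, PVDF, 5% milk block, primary antibody overnight at 4°C, HRP secondary, chemiluminescent detection. Histone 3 was the nuclear loading control.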

[14] = test system: SK-HEP1; assay: Upregulation of BTG2 protein in PRMT5 knockdown human SK-HEP1 cells at 20 microM for 24 hrs by Western blot analysis; format: functional, cell-based; summary of the method: as §1

Protein arginine N-methyltransferase 5 (Homo sapiens), sequence (O14744 whole entry): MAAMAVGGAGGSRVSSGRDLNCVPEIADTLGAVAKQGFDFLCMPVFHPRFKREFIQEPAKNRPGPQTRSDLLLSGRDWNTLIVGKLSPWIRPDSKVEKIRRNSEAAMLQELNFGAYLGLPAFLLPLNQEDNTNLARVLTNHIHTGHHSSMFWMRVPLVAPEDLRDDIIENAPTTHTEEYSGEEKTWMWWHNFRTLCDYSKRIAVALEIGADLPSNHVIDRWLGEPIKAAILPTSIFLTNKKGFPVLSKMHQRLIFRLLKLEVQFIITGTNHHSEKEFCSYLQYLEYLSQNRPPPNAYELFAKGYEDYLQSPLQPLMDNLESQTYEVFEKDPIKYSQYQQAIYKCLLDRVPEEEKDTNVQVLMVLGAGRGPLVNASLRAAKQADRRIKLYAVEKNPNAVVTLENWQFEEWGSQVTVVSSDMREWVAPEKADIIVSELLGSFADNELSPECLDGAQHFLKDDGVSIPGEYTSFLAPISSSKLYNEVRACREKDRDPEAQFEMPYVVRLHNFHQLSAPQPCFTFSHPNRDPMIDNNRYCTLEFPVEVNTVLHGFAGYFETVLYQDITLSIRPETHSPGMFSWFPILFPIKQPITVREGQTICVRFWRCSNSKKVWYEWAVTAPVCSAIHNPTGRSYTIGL

O=C(NC[C@H](O)CN1CCc2ccccc2C1)c1ccnc(NC2CCC2)c1
active: inhibition [1] | inhibition [2] | inhibition [3] | inhibition [4] | inhibition [5] | inhibition [6] | Activity [7] | Activity [8] | Activity [9] | Activity [10] | Activity [11] | Activity [12]

O=C(NOCC1CC1)c1ccc(F)c(F)c1Nc1ccc(I)cc1Cl
active: Activity [13] | Activity [14]
